Measurements as given in PMC4567957 (Bioorganic & medicinal chemistry letters, 2015).
“Also recorded” adds a separate entry of the source. Starred links: 1 amine or outer side, 2 acyl side, 3 side chain; linkers in the order of their positions; H or OH if unused. Positions of bridges follow the written chain, without caps; N, C: chain ends. Non-standard residues stand in square brackets, D forms with d. Residues, ends and D or L forms follow the SMILES beside them. *: point of attachment. CH2CONHCH2CH2NHCOCH2 = O=C(C[*:1])NCCNC(=O)C[*:2]; Propanoyl(3,3-Ph2) = O=C(CC(c1ccccc1)c1ccccc1)*; Pyridine(2,6-diCH2) = c1cc(C[*:1])nc(C[*:2])c1; X2 = O=C(CC(c1ccccc1)(c1ccccc1)c1ccccc1)*; Dip = N[C@H](C(=O)O)C(c1ccccc1)c1ccccc1; X1 = CCCCCCCCCCCCCCCC(=O)NCCOCCOCCN*; mXylylene = c1cc(C[*:1])cc(C[*:2])c1; oXylylene = c1ccc(C[*:2])c(C[*:1])c1; NH(CH2CH2O)2CH2CH2NH2 = NCCOCCOCCN*; pXylylene = c1cc(C[*:2])ccc1C[*:1]; Mpa = O=C(O)CCS

Key:
[1] = Plasma stability in freshly prepared mouse plasma; type: in vitro ADME; settings: 25 μM, 37 °C
Summary of the method: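 Test compound, from a 10 mM DMSO stock, spiked into freshly prepared mouse plasma (final 25 μM) and incubated at 37 °C. Aliquots taken at set time points were quenched in DMSO/acetonitrile (1:1) with 0.1% TFA and centrifuged (13000 rpm, 10 min). Supernatants were analysed by triple-quadrupole LC/MS against a peptide internal standard to follow remaining intact peptide over time.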

human ferroportin-GFP = biological target: T1, human ferroportin-GFP (Homo sapiens, UniProt Q9NP59); test: In vitro ferroportin; type: cell-based; settings: for bioactivity in Fpn degradation assay (in words): result in words, see Table 1; for times less active than mHS5: versus mHS5
T1 sequence (Q9NP59 1-571): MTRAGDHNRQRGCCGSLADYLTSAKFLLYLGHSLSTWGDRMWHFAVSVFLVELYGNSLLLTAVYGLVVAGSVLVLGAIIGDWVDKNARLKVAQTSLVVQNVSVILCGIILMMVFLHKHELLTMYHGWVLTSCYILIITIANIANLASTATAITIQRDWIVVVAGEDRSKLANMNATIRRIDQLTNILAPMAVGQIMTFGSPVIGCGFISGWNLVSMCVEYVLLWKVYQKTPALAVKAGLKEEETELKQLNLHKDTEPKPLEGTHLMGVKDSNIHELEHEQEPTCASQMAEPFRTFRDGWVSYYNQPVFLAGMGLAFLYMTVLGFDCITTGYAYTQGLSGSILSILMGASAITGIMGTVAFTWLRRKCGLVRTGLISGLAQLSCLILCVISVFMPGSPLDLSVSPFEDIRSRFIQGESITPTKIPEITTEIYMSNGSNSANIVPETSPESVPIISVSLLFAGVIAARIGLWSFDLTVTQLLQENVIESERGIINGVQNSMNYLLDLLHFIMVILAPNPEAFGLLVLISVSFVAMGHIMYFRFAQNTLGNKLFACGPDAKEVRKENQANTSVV

C57BL/6 mice = type: in vivo, mouse; settings: subcutaneous, 50–200 nmoles, 24h post-injection

CC(=O)N[C@@H](CS)C(=O)N[C@@H](Cc1ccccc1)C(=O)N1CCC[C@H]1C(=O)N[C@@H](CCCNC(=N)N)C(=O)N[C@@H](CS)C(=O)N[C@@H](CCCNC(=N)N)C(=O)N[C@@H](Cc1ccccc1)C(=O)N[C@@H](CS)C(N)=O [mHS1] (Ac-CFPRCRFC-NH2; N-terminus and C-terminus assumed)
time within which degraded in plasma [1]: ≤ 6 h
EC50 (human ferroportin-GFP): > 0.6 µM

CC(=O)N[C@H]1CSCC(=O)NCCNC(=O)CSC[C@@H](C(N)=O)NC(=O)[C@H](Cc2ccccc2)NC(=O)[C@H](CCCNC(=N)N)NC(=O)[C@H](CS)NC(=O)[C@H](CCCNC(=N)N)NC(=O)[C@@H]2CCCN2C(=O)[C@H](Cc2ccccc2)NC1=O [mHS2] (Ac-CFPRCRFC-NH2; linker 1-8 via CH2CONHCH2CH2NHCOCH2; N-terminus and C-terminus assumed)
bioactivity in Fpn degradation assay (in words) (human ferroportin-GFP): inactive

CC(=O)N[C@H]1CSCc2ccc(cc2)CSC[C@@H](C(N)=O)NC(=O)[C@H](Cc2ccccc2)NC(=O)[C@H](CCCNC(=N)N)NC(=O)[C@H](CS)NC(=O)[C@H](CCCNC(=N)N)NC(=O)[C@@H]2CCCN2C(=O)[C@H](Cc2ccccc2)NC1=O [mHS4] (Ac-CFPRCRFC-NH2; linker 1-8 via pXylylene (inferred))
times less active than mHS5 (human ferroportin-GFP): approximately 2 times

CC(=O)N[C@H]1CSCc2ccccc2CSC[C@@H](C(N)=O)NC(=O)[C@H](Cc2ccccc2)NC(=O)[C@H](CCCNC(=N)N)NC(=O)[C@H](CS)NC(=O)[C@H](CCCNC(=N)N)NC(=O)[C@@H]2CCCN2C(=O)[C@H](Cc2ccccc2)NC1=O [mHS6] (Ac-CFPRCRFC-NH2; linker 1-8 via oXylylene; N-terminus and C-terminus assumed)
times less active than mHS5 (human ferroportin-GFP): approximately 2 times

CC(=O)N[C@H]1CSCc2cccc(n2)CSC[C@@H](C(N)=O)NC(=O)[C@H](Cc2ccccc2)NC(=O)[C@H](CCCNC(=N)N)NC(=O)[C@H](CS)NC(=O)[C@H](CCCNC(=N)N)NC(=O)[C@@H]2CCCN2C(=O)[C@H](Cc2ccccc2)NC1=O [mHS7] (Ac-CFPRCRFC-NH2; linker 1-8 via Pyridine(2,6-diCH2); N-terminus and C-terminus assumed)
bioactivity in Fpn degradation assay (in words) (human ferroportin-GFP): inactive

CC(=O)N[C@H]1CSCc2cccc(c2)CSC[C@@H](C(N)=O)NC(=O)[C@H](Cc2ccccc2)NC(=O)[C@H](CCCNC(=N)N)NC(=O)[C@H](CS)NC(=O)[C@H](CCCNC(=N)N)NC(=O)[C@@H]2CCCN2C(=O)[C@H](C(c2ccccc2)c2ccccc2)NC1=O [mHS15] (Ac-C[Dip]PRCRFC-NH2; linker 1-8 via mXylylene; N-terminus and C-terminus assumed)
increase in potency (4Phe→Dpa) (human ferroportin-GFP; mHS5 versus mHS15): 5 ×

CCCCCCCCCCCCCCCCNC(=O)CN(CC(N)=O)C(=O)CCCCCNC(=O)[C@@H]1CSCc2cccc(c2)CSC[C@H](NC(C)=O)C(=O)N[C@@H](C(c2ccccc2)c2ccccc2)C(=O)N2CCC[C@H]2C(=O)N[C@@H](CCCNC(=N)N)C(=O)N[C@@H](CS)C(=O)N[C@@H](CCCNC(=N)N)C(=O)N[C@@H](Cc2ccccc2)C(=O)N1 [mHS17]
in vivo activity (decrease in serum iron) (C57BL/6 mice): no desired biological effect; also recorded: no in vivo potency

N=C(N)NCCC[C@@H]1NC(=O)[C@@H](NC(=O)CC(c2ccccc2)(c2ccccc2)c2ccccc2)CSCc2cccc(c2)CSC[C@@H](C(N)=O)NC(=O)[C@H](Cc2ccccc2)NC(=O)[C@H](CCCNC(=N)N)NC(=O)[C@H](CS)NC1=O [mHS19] (X2-CRCRFC-NH2; linker 1-6 via mXylylene; C-terminus assumed)
EC50 (human ferroportin-GFP): ~0.1 µM
fold less potent than mHS15 (human ferroportin-GFP; versus mHS15): approximately 2 ×

N=C(N)NCCC[C@@H]1NC(=O)[C@H](CS)NC(=O)[C@H](CCCNC(=N)N)NC(=O)[C@@H]2CCCN2C(=O)[C@H](C(c2ccccc2)c2ccccc2)NC(=O)CCSCc2cccc(c2)CSC[C@@H](C(=O)NCCOCCOCCN)NC(=O)[C@H](Cc2ccccc2)NC1=O [mHS23] ([Mpa][Dip]PRCRFC-{NH(CH2CH2O)2CH2CH2NH2}; linker 1-8 via mXylylene (inferred))
times more active than mHS22 (human ferroportin-GFP; versus AcNH-containing mHS22): approximately 2 times

CCCCCCCCCCCCCCCC(=O)NCCOCCOCCNC(=O)[C@@H]1CSCc2cccc(c2)CSC[C@H](NC(=O)CC(c2ccccc2)c2ccccc2)C(=O)N[C@@H](CCCNC(=N)N)C(=O)N[C@@H](CS)C(=O)N[C@@H](CCCNC(=N)N)C(=O)N[C@@H](Cc2ccccc2)C(=O)N1 [mHS26] ({Propanoyl(3,3-Ph2)}-CRCRFC-X1; linker 1-6 via mXylylene; N-terminus and C-terminus assumed)
plasma stability compared with PR73 [1]: slightly more resistant to plasma driven degradation
in vivo activity (decrease in serum iron) (C57BL/6 mice): no desired biological effect; also recorded: no in vivo potency
fold less potent than parental minihepcidin PR73 (human ferroportin-GFP; ratio of EC50 versus PR73): 12.5 ×
